Experimental data: ChEMBL document CHEMBL1671647, “In vitro activity of LK-157, a novel tricyclic carbapenem as broad-spectrum {beta}-lactamase inhibitor” (Antimicrob Agents Chemother, 2009)
Converted amounts (≈) assume the structure as drawn.

Legend:
[1] = Inhibition of Klebsiella pneumoniae Beta-lactamase SHV-1
In short: (§1)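 Purified β-lactamase (final 0.25 μg/ml) was preincubated with inhibitor for 10 min at 37°C in […] phosphate, pH 7, with 10% DMSO final. Prewarmed nitrocefin was then added (final […] as printed). A490 was read every 30 s for 10 min at 37°C to give initial rates. IC50 was fitted by sigmoidal nonlinear regression, from at least two independent experiments, with 95% CI.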

[2] = Inhibition of Enterobacter cloacae Beta-lactamase AmpC; in short: as §1
[3] = Inhibition of Beta-lactamase TEM-1; in short: as §1
Citrobacter freundii = experiment: Antibacterial activity against Citrobacter freundii by broth microdilution method; assay type: functional
In short: (§2)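 Broth microdilution MICs per CLSI against clinical and ATCC isolates; stocks in distilled water, diluted with water or Mueller-Hinton broth, drug weights corrected for salt forms. Twofold series from 256 to 0.125 μg/ml or 25.6 to 0.0125 μg/ml. Inoculum 5 × 10^5 CFU/ml (final) by direct colony suspension. β-Lactamase inhibitors, when combined with a β-lactam, held constant at 4 μg/ml.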

Enterobacter cloacae = experiment: Antibacterial activity against Enterobacter cloacae by broth microdilution method; assay type: functional; in short: as §2
Staphylococcus aureus [4] = experiment: Antibacterial activity against methicillin-resistant Staphylococcus aureus by broth microdilution method; assay type: functional
In short: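 CLSI broth microdilution MIC against clinical isolates. In β-lactam combinations the inhibitor was held constant at 4 μg/ml. Inoculum was prepared by direct colony suspension, final 5 × 10^5 CFU/ml.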

Pseudomonas aeruginosa = experiment: Antibacterial activity against Pseudomonas aeruginosa by broth microdilution method; assay type: functional; in short: as §2
Staphylococcus aureus [5] = experiment: Antibacterial activity against methicillin-susceptible Staphylococcus aureus by broth microdilution method; assay type: functional; in short: as §2
Enterococcus sp. = experiment: Antibacterial activity against Enterococcus sp. by broth microdilution method; assay type: functional; in short: as §2
Moraxella catarrhalis = experiment: Antibacterial activity against Moraxella catarrhalis by broth microdilution method; assay type: functional; in short: as §2
Escherichia coli = experiment: Antibacterial activity against Escherichia coli by broth microdilution method; assay type: functional; in short: as §2
Klebsiella sp. = experiment: Antibacterial activity against Klebsiella sp. by broth microdilution method; assay type: functional; in short: as §2

Row | Structure (SMILES) | IC50 [1] [nM] | IC50 [2] [nM] | IC50 [3] [nM] | MIC (Citrobacter freundii) [µg/mL] | MIC (Enterobacter cloacae) [µg/mL] | MIC50 (Enterobacter cloacae) [µg/mL] | MIC90 (Enterobacter cloacae) [µg/mL] | MIC50 (Staphylococcus aureus [4]) [µg/mL] | MIC90 (Staphylococcus aureus [4]) [µg/mL] | MIC (Pseudomonas aeruginosa) [µg/mL] | MIC (Staphylococcus aureus [5]) [µg/mL] | MIC (Enterococcus sp.) [µg/mL] | MIC50 (Moraxella catarrhalis) [µg/mL] | MIC90 (Moraxella catarrhalis) [µg/mL] | MIC (Escherichia coli) [µg/mL] | MIC50 (Escherichia coli) [µg/mL] | MIC90 (Escherichia coli) [µg/mL] | MIC (Klebsiella sp.) [µg/mL] | MIC50 (Klebsiella sp.) [µg/mL] | MIC90 (Klebsiella sp.) [µg/mL]
1 | O=C(O)[C@H]1/C(=C/CO)O[C@@H]2CC(=O)N21 [CLAVULANIC ACID] | 28 | 136000 | 30 |  |  |  |  |  |  |  |  |  |  |  |  |  |  |  |  | 
2 | C/C=C1/C(=O)N2C(C(=O)O)=C3[C@@H](OC)CCC[C@@H]3[C@H]12 | 151 | 62 | 55 | > 25.6 | > 25.6 | > 25.6 | > 25.6 | > 256 | > 256 | > 25.6 | 0.8 (≈ 3.04 µM) | > 25.6 | 0.8 (≈ 3.04 µM) | 0.8 (≈ 3.04 µM) | > 25.6 | > 25.6 | > 25.6 | 6.4 (≈ 24.3 µM) | > 25.6 | > 25.6
3 | CC1(C)[C@H](C(=O)O)N2C(=O)C[C@H]2S1(=O)=O [SULBACTAM] | 3960 | 11900 | 1060 |  |  |  |  |  |  |  |  |  |  |  |  |  |  |  |  | 
4 | C[C@]1(Cn2ccnn2)[C@H](C(=O)O)N2C(=O)C[C@H]2S1(=O)=O [TAZOBACTAM] |  | 1760 | 14 |  |  |  |  |  |  |  |  |  |  |  |  |  |  |  |  | 
